{"data": "Published values pooled from the literature", "target": "Epithelial discoidin domain-containing receptor 1 (DDR1, Homo sapiens, UniProt Q08345)", "note": "Compare with care: the assays were run in different laboratories."}
{"SMILES": "Cc1ccc(NC(=O)c2ccc(C)c(C(F)(F)F)c2)cc1C#Cc1nn(C2CCC(O)CC2)c2ncnc(N)c12 (centres unmarked)", "test": "cell-free assay", "conditions": "10 µM", "endpoint": "remaining signal", "result": "-2%"}
{"SMILES": "Cc1ccc(C(=O)NCc2ccsc2)cc1C#Cc1cn(C(C)C)c2ncnc(N)c12", "test": "enzyme activity, inhibitor", "conditions": "1 µM", "endpoint": "activity vs control", "result": "0%"}
{"SMILES": "CNC(=O)c1cc2c(Oc3ccc(NC(=O)C4(C(=O)Nc5ccc(F)cc5)CC4)cc3)ccnc2cc1OC", "test": "enzyme activity, inhibitor, radiometric", "conditions": "1 µM", "endpoint": "inhibition", "result": "88%"}
{"SMILES": "Nc1ncnc2occ(-c3ccc(NC(=O)Nc4cc(C(F)(F)F)ccc4F)cc3)c12", "test": "cell-free assay", "conditions": "20 µM", "endpoint": "remaining signal", "result": "0.25%"}
{"SMILES": "Cc1cc(NC(=O)c2cccc3cc(-c4cccc5[nH]nc(N)c45)ccc23)ccc1F", "test": "enzyme activity, inhibitor", "conditions": "0.1 µM", "endpoint": "activity vs control", "result": "61%"}
{"SMILES": "Cc1cnc(NC2CCOCC2)nc1-n1cnc(C(=O)NC(CN)c2cc(F)cc(Cl)c2)c1 (centres unmarked)", "test": "enzyme activity, inhibitor, radiometric", "conditions": "1 µM", "endpoint": "remaining activity", "result": "104%"}
{"SMILES": "Cc1sc(C(=O)NC2COC2)cc1-n1cc(NC(=O)Nc2c(F)cccc2Cl)cn1", "test": "enzyme activity, inhibitor", "conditions": "10 µM", "endpoint": "remaining activity", "result": "83.7%"}
{"SMILES": "CN1CC(Oc2cnc(C#N)cc2-c2ccn3nc(NC(=O)C4CC4)cc3c2)C1", "test": "enzyme activity, inhibitor", "conditions": "1 µM", "endpoint": "inhibition", "result": "29%"}
{"SMILES": "CC(C)(O)[C@H]1CC[C@H](Nc2ccc3ncc(-c4cccc(C(F)(F)F)c4)n3n2)CC1", "test": "enzyme activity, inhibitor", "conditions": "1 µM", "endpoint": "remaining activity", "result": "6.32%"}
{"SMILES": "COc1cc(Cl)c(C(=O)N[C@@H](CN[C@H]2CC[C@@H](N)CC2)Cc2ccc(C#N)cc2)cc1-c1ccc(CN[C@H](C)c2ccc(C)cc2)o1", "test": "enzyme activity, inhibitor", "conditions": "1 µM", "endpoint": "remaining activity", "result": "112%"}
{"SMILES": "COCCOc1nc(-c2ccc(Cl)nc2)nc2c1CN(C(=O)c1ncn3ccccc13)CC2", "test": "cell-free assay, competition with immobilised ligand", "conditions": "0.1 µM", "endpoint": "remaining binding", "result": "100%"}
{"SMILES": "O=C(Nc1cnn(-c2csc(C(=O)NC3COC3)c2)c1)Nc1ccccc1Cl", "test": "enzyme activity, inhibitor", "conditions": "5 µM", "endpoint": "remaining activity", "result": "98.4%"}
{"SMILES": "CC/C(=N\\NC(=O)NCc1cccc(O)c1)c1ccc(O)c(C)c1O", "test": "enzyme activity, inhibitor", "conditions": "0.1 µM", "endpoint": "inhibition", "result": "-0.9%"}
{"SMILES": "Nc1c(C(=O)NCc2ccc(C(=O)NCCCC3CCCCC3)cc2)cnn1-c1ccccc1", "test": "binding, competition with immobilised ligand", "conditions": "1 µM", "endpoint": "remaining binding", "result": "43%"}
{"SMILES": "COc1cc2nccc(Oc3ccc(NC(=O)c4c5n(n(-c6ccc(F)cc6)c4=O)CCCC5)cc3)c2cc1OC", "test": "enzyme activity, inhibitor", "conditions": "0.1 µM", "endpoint": "inhibition", "result": "42%"}
{"SMILES": "CCOCCn1cc(C(=O)Nc2ccc(-n3nc(-c4cccnc4)cc3C(F)(F)F)cn2)ccc1=O", "test": "cell-free assay, competition with immobilised ligand", "conditions": "1 µM", "endpoint": "remaining binding", "result": "69%"}
{"SMILES": "C[C@H]1CCN(c2nccc(-c3cnn4ncccc34)n2)C1", "test": "binding", "conditions": "1 µM", "endpoint": "remaining binding", "result": "100%"}
